Source: ChEMBL document CHEMBL1122690, “Synthesis of potential antifilarial agents. 1-(5-Benzoylbenzimidazol-2-yl)-3-alkyl- and -arylureas” (1984)

Tests used:
Format in all cases: functional
Brugia pahangi [1] = assay: Antifilarial activity (percent reduction of live Brugia pahangi at necropsy relative to controls) was evaluated at dose of 100 mg/kg/day administered subcutaneously; settings: route subcutaneous
Method in brief: (§1)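 Male jirds (Meriones unguiculatus) carrying adult Brugia pahangi and Litomosoides carinii. Infection was by intraperitoneal inoculation of 24-25 L. carinii larvae 76–133 days before treatment, followed by 49-50 immature B. pahangi. Dosing was daily for 5 days. Necropsy was 55–70 days after the first dose, with a search of the pleural and peritoneal cavities. Live adult worms were scored as % reduction versus controls, usually averaged over 3 animals.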

Litomosoides carinii [2] = assay: Antifilarial activity (percent reduction of live Litomosoides carinii at necropsy relative to controls) was evaluated at dose of 100 mg/kg/day administered subcutaneously; settings: route subcutaneous; method in brief: as §1
Brugia pahangi [3] = assay: Antifilarial activity (percent reduction of live Brugia pahangi at necropsy relative to controls) was evaluated at dose of 25 mg/kg/day administered subcutaneously; settings: route subcutaneous; method in brief: as §1
Brugia pahangi [4] = assay: Antifilarial activity (percent reduction of live Brugia pahangi at necropsy relative to controls) was evaluated at dose of 6.25 mg/kg/day administered subcutaneously; settings: route subcutaneous; method in brief: as §1
Litomosoides carinii [5] = assay: Antifilarial activity (percent reduction of live Litomosoides carinii at necropsy relative to controls) was evaluated at dose of 25 mg/kg/day administered subcutaneously; settings: route subcutaneous; method in brief: as §1
Litomosoides carinii [6] = assay: Antifilarial activity (percent reduction of live Litomosoides carinii at necropsy relative to controls) was evaluated at dose of 6.25 mg/kg/day administered subcutaneously; settings: route subcutaneous; method in brief: as §1
Brugia pahangi [7] = assay: Antifilarial activity (percent reduction of live Brugia pahangi at necropsy relative to controls) was evaluated at dose of 1.56 mg/kg/day administered subcutaneously; settings: route subcutaneous; method in brief: as §1
Litomosoides carinii [8] = assay: Antifilarial activity (percent reduction of live Litomosoides carinii at necropsy relative to controls) was evaluated at dose of 1.56 mg/kg/day administered subcutaneously; settings: route subcutaneous; method in brief: as §1
Litomosoides carinii [9] = assay: Antifilarial activity (percent reduction of live Litomosoides carinii at necropsy relative to controls) was evaluated at dose of 100 mg/kg/day administered perorally; settings: route oral; in the assay text read “25 mg/kg/day” for “100 mg/kg/day”; method in brief: as §1

| SMILES | Reduction (Brugia pahangi [1]) [%] | Reduction (Litomosoides carinii [2]) [%] | also measured |
| --- | --- | --- | --- |
| CCCNC(=O)Nc1nc2cc(C(=O)c3ccccc3)ccc2[nH]1 | 0 | 0 | – |
| CN1CCN(C(=O)Nc2nc3cc(C(=O)c4ccccc4)ccc3[nH]2)CC1 | 0 | 0 | – |
| O=C(NCCO)Nc1nc2cc(C(=O)c3ccccc3)ccc2[nH]1 | 15 | 20 | – |
| O=C(Nc1ccc(Cl)c(Cl)c1)Nc1nc2cc(C(=O)c3ccccc3)ccc2[nH]1 | 0 | 9 | – |
| CN(C)C(=O)Nc1nc2cc(C(=O)c3ccccc3)ccc2[nH]1 | 100 | 100 | Reduction (Brugia pahangi [3]): 0%; Reduction (Brugia pahangi [4]): 0%; Reduction (Litomosoides carinii [5]): 87%; Reduction (Litomosoides carinii [6]): 61% |
| O=C(Nc1ccc(F)cc1)Nc1nc2cc(C(=O)c3ccccc3)ccc2[nH]1 | 6 | 66 | – |
| O=C(Nc1nc2cc(C(=O)c3ccccc3)ccc2[nH]1)Nc1ccccc1[N+](=O)[O-] | 6 | 0 | – |
| Cc1ccc(NC(=O)Nc2nc3cc(C(=O)c4ccccc4)ccc3[nH]2)cc1 | 0 | 27 | – |
| Cc1cccc(NC(=O)Nc2nc3cc(C(=O)c4ccccc4)ccc3[nH]2)c1 | 0 | 0 | – |
| O=C(Nc1ccc([N+](=O)[O-])cc1)Nc1nc2cc(C(=O)c3ccccc3)ccc2[nH]1 | 9 | 0 | – |
| O=C(Nc1nc2cc(C(=O)c3ccccc3)ccc2[nH]1)Nc1ccccc1F | 0 | 0 | – |
| O=C(Nc1cccc([N+](=O)[O-])c1)Nc1nc2cc(C(=O)c3ccccc3)ccc2[nH]1 | 0 | 32 | – |
| O=C(Nc1ccccc1)Nc1nc2cc(C(=O)c3ccccc3)ccc2[nH]1 | 0 | 66 | – |
| COC(=O)Nc1nc2cc(C(=O)c3ccccc3)ccc2[nH]1 [MEBENDAZOLE] | – | – | Reduction (Brugia pahangi [7]): 12.5%; Reduction (Brugia pahangi [3]): 100%; Reduction (Brugia pahangi [4]): 100%; Reduction (Litomosoides carinii [5]): 100%; Reduction (Litomosoides carinii [6]): 100%; Reduction (Litomosoides carinii [8]): 97% |
| Cc1ccc(C(=O)Nc2ccc(S(=O)(=O)O)c3cc(S(=O)(=O)O)cc(S(=O)(=O)O)c23)cc1NC(=O)c1cccc(NC(=O)Nc2cccc(C(=O)Nc3cc(C(=O)Nc4ccc(S(=O)(=O)O)c5cc(S(=O)(=O)O)cc(S(=O)(=O)O)c45)ccc3C)c2)c1 [SURAMIN] | – | – | Reduction (Litomosoides carinii [9]): 71% |
